Bioassay records as filed in PubChem BioAssay.
The list is not random: actives were taken first. Their share in the collection is about 1.3%.
NR2E3 ag-1 = activates human photoreceptor nuclear receptor NR2E3. inhibition of corepressor binding, % at 4.78 µM. 320,000 compounds, 0.12% hits. AID 2300. GST-NR2E3/biotin-RetCOR TR-FRET, 1536-well. Q9Y5X4;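 active means percent inhibition above the cutoff of mean plus 3 SD of all tested compounds, set per screening campaign, cut at about 20% in these data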;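 further: 0% = DMSO wells and 100% = biotin wells as full block of FRET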
Target sequence (Q9Y5X4 whole entry, looked up): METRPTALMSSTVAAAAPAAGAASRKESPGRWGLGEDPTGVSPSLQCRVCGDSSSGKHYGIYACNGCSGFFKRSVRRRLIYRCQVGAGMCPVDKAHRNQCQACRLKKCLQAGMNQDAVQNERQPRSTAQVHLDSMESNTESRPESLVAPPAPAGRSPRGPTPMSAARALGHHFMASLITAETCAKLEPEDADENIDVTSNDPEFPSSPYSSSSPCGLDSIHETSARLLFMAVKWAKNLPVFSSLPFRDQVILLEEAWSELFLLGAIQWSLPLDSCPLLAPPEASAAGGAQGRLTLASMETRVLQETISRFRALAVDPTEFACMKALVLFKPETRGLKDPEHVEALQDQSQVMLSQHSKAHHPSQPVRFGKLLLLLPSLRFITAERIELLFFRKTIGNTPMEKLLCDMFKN
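Material – GST-tagged NR2E3 plus biotinylated RetCOR corepressor · Quantity – NR2E3 fusion 1.35 nM · Times – 5 h incubation at 4 °C · Medium – pH 7.5 Tris-based buffer · Technique – TR-FRET, Eu(K)-anti-GST donor, streptavidin-D2 acceptor, ex 340, em 617/671 nm · Benchmarks – high control biotin, low control 0.6% DMSO · Format – 1536-well plates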
PP1 inh = PP1-alpha (human) inhibition in PP5 counter-screen; purified PP1alpha, OMFP fluorescence; inhibition, % at 6.7 µM; AID 2235; P62136; 320,000 compounds, 0.9% hits;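 active means inhibition above the mean inhibition of all tested compounds plus 3 SD, computed separately for each screening campaign, cut at about 15% in these data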
Target sequence (P62136 whole entry, looked up): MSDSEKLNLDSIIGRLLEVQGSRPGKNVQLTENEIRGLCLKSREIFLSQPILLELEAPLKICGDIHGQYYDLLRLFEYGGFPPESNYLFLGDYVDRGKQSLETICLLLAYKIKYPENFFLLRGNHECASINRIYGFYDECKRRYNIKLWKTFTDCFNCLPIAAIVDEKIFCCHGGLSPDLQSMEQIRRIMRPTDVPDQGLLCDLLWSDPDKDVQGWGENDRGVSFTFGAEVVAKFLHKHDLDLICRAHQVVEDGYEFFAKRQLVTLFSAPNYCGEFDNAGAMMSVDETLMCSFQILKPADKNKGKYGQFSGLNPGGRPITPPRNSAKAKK
PP5 primary = inhibitors of human protein phosphatase 5 (PP5) | P53041 | inhibition, % at 6.7 µM | 320,000 compounds, 0.18% hits | purified PP5c, OMFP substrate fluorescence | AID 1987;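 active means inhibition above the campaign's mean inhibition across all tested compounds plus 3 SD, cut at about 9.5% in these data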;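 further: 0% = DMSO only and 100% = 100 µM cantharidin control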
NR2E3 ag-2 = agonists of human NR2E3 nuclear receptor | Q9Y5X4 | CHO-S Gal4-NCOR/VP16-NR2E3 two-hybrid, luciferase | inhibition of corepressor binding, % at 3.98 µM | 360,000 compounds, 0.35% hits | AID 602229;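 active means inhibition above the mean of all tested compounds plus 3 SD, cut at about 70% in these data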;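 further: 0% = DMSO with NR2E3 transfected cells and 100% = cells lacking NR2E3 construct; higher means lower luciferase signal from less NR2E3 corepressor binding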
NR2E3 ag conf = confirmation of human NR2E3 agonists; 2,300 compounds, 51% hits; AID 624378; CHO-S mammalian two-hybrid NR2E3-NCOR, luciferase luminescence; shares compounds with NR2E3 ag-2; inhibition, % at 3.98 µM;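 active means average inhibition above a cutoff equal to the mean inhibition of all tested compounds plus one SD, cut at about 70% in these data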;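 further: 0% = DMSO in NR2E3 cells and 100% = DMSO in cells lacking NR2E3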
GAL4-VP16 luc = counter-screen for NR2E3 agonists: GAL4-VP16 reporter inhibitors | CHO-S GAL4-VP16 luciferase reporter, luminescence | 2,300 compounds, 29% hits | shares compounds with NR2E3 ag-2 | inhibition, % at 3.98 µM;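 active means mean inhibition above a cutoff equal to the average over all tested compounds plus one standard deviation, cut at about 70% in these data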;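 further: luciferase from a UAS reporter driven by GAL4-VP16 transactivation; 0% = DMSO with VP16-transfected cells and 100% = DMSO with cells lacking VP16; higher means less reporter light so more repression of VP16 activity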
Numbers without * were called inactive; . = not tested or not shown.

SMILES | NR2E3 ag-1 | PP1 inh | PP5 primary | NR2E3 ag-2 | NR2E3 ag conf | GAL4-VP16 luc
CC(C)c1ccc(CNc2nc(NCC3CC3)nc3ccsc23)cc1 | . | . | . | 64 | 48 | 45
O=C(NCc1ccc(F)c(F)c1)c1ccc(-c2ccc(F)c(F)c2)c2ccoc12 | . | . | . | -37 | . | .
COc1cc(CC(=O)OCC(=O)N(C)C2CCCCC2)cc(OC)c1OC | . | . | . | 5 | . | .
CN(Cc1cnc2nc(N)nc(N)c2n1)c1ccc(C(=O)NC(CCC(=O)O)C(=O)O)cc1 (centres undefined) | . | . | . | 62 | -27 | 3
c1csc(CNc2ccc3c(c2)OCCO3)c1 | 1 | 0 | 2 | 58 | 48 | 3
CCCCCC(=O)N1CC2(CC(c3cccc(NC(=O)CC(c4ccccc4)c4ccccc4)c3)=NO2)C[C@@H]1C(N)=O (some centres undefined) | 2 | 2 | 3 | -9 | . | .
CC[C@@H](C(=O)[C@@H](C)[C@@H](O)[C@H](C)CCc1ccc(C)c(O)c1C(=O)O)[C@H]1O[C@](CC)([C@H]2CC[C@](O)(CC)[C@H](C)O2)C[C@@H]1C | 2 | 12 | 5 | 104* | 98* | 91*
CCC(O)C1CCN(C(=O)c2cc(COc3ccc4ncccc4c3)on2)CC1 (centres undefined) | 3 | -3 | 4 | 78* | 96* | 85*
N#Cc1ccc(C(=O)NNC(=O)c2cccc(S(=O)(=O)N3CCOCC3)c2)cc1 | . | . | . | -17 | . | .
Cc1nn(-c2ccccc2)c2sc(C(=O)NNC(=O)COc3cccc4ccccc34)cc12 | 5 | 9 | -7 | -22 | . | .
CC(=O)Nc1ccc(CN(C)c2c(C)nc3ccc(C(=O)N4CCN(C(C)=O)CC4)cn23)cc1 | . | . | . | -13 | . | .
CN(C)c1ccc(/C=C/c2ccc3c4ccccc4ccc3[n+]2-c2ccccc2)cc1 | . | . | . | 101* | 99* | 90*
CCN(CC)c1ccc(Nc2nc(N3CCOCC3)c3ccccc3n2)cc1 | 1 | 7 | 4 | 72* | 74* | 69
Cc1nnc(NC(=O)c2ccc(S(=O)(=O)N3CCCCC3C)cc2)o1 (centres undefined) | 1 | 13 | 5 | -18 | . | .
CN(Cc1ccco1)C(=O)c1cccc(S(=O)(=O)N2CCN(Cc3ccccc3)CC2)c1 | . | . | . | -6 | . | .
Cc1ccn2c(NC(=O)c3ccccc3)c(-c3ccccc3)nc2c1 | -1 | -2 | -1 | -8 | . | .
N#CC1=C(c2ccccc2)/C(=C/c2ccccc2)OC1=O | 1 | 5 | 1 | -21 | . | .
O=C(CCl)Nc1c(C(=O)Nc2ccc3c(c2)OCCO3)oc2ccccc12 | 2 | 4 | 4 | 51 | -101 | -8
Cc1sc(NC(=O)CN(C(=O)c2ccccc2F)C2CCCC2)c(C(N)=O)c1C | 2 | 4 | 4 | 24 | . | .
Cc1ccc(-n2ncc3c2CCCC3NC(=O)CCCN2CCCC2=O)cc1C (centres undefined) | 0 | 6 | 0 | -19 | . | .
COc1ccc([C@@H]2C[C@H]3[C@@H](CN2S(=O)(=O)c2ccccc2)C(=O)C[C@@H](c2cccc4ccccc24)N3S(=O)(=O)c2ccc(C)cc2)cc1 | . | . | . | -8 | . | .
C=CCn1c(CNS(=O)(=O)c2ccc(Br)cc2)n[nH]c1=S | -1 | 4 | -2 | -26 | . | .
COc1cccc(N2CC(C(=O)Nc3nnc(SCC(=O)c4ccccc4)s3)CC2=O)c1 (centres undefined) | -1 | 10 | -1 | -19 | . | .
CNc1snc(C)c1C(=O)OCC(=O)c1ccc(OC)c(F)c1 | 3 | 0 | 1 | 53 | 57 | 50
Cc1csc2c(N3CCN(C(=O)Nc4ccc(OC(F)(F)F)cc4)CC3)ncnc12 | 1 | 1 | 2 | 63 | 90* | 71*
SMILES | NR2E3 ag-1 | PP1 inh | PP5 primary | NR2E3 ag-2 | NR2E3 ag conf | GAL4-VP16 luc
OC(c1ccc(F)cc1)c1nc(-c2ccncc2)cs1 (centres undefined) | . | . | . | 79* | 83* | 71*
Cc1ccc(NC(=O)CSc2nc(O)cc(=O)n2C)cc1 | -1 | 6 | 2 | -9 | . | .
COc1ccc(/C=C2\SC(=O)N(CCCC(=O)Nc3cc(Cl)ccc3C(=O)O)C2=O)cc1 | . | . | . | 88* | 80* | 87*
Cc1nn(CC(=O)Nc2ccccc2C(F)(F)F)c(=O)c2cccn12 | 2 | -4 | 2 | 12 | . | .
O=C(COC(=O)c1cccc([N+](=O)[O-])c1)Nc1ncc(Br)s1 | . | . | . | 1 | . | .
COc1ccccc1CNc1nc(Nc2ccccc2OC)c2sccc2n1 | . | . | . | 57 | 54 | 43
c1csc(CNc2ncnc3sccc23)c1 | -1 | -3 | 0 | 72* | 84* | 66
CCOC(=O)N=Nc1c2ccccc2c2nc3no[nH]c3nc12 | . | . | . | 89* | 99* | 100*
Cc1cccc(C)c1NS(=O)(=O)c1ccc(-c2cnc(C3CC3)o2)cc1 | 2 | 5 | 5 | 70* | 55 | 21
CC(=O)Nc1ccc(S(=O)(=O)Oc2ccc(C(=S)N3CCCCC3)cc2)cc1 | -4 | 2 | 1 | 55 | 70* | 62
CC(=O)NC(=C(Cl)Cl)S(=O)(=O)c1ccccc1 | -5 | -9 | -4 | 51 | 6 | -7
Oc1ccccc1/C=N/NC(=S)NC1CC2CCC1C2 (centres undefined) | 3 | 7 | 3 | 48 | -164 | -101
COc1ccccc1C(=O)Nc1nc2ccccc2s1 | 1 | -3 | 3 | 66 | 65 | 52
CCOc1cc(C)c(S(=O)(=O)Nc2ccc3cn[nH]c3c2)cc1C | -3 | 2 | 4 | 91* | 86* | 70
Cc1c(C(=O)Nc2ccc(Oc3ccccc3)cc2)sc2nc3n(c(=O)c12)CCC3 | -2 | -2 | 1 | 70 | 87* | 54
Cc1ccc2[nH]c3c(N4CCN(Cc5ccccc5)CC4)ncnc3c2c1 | -2 | -5 | 4 | 79* | 88* | 74*
Cc1onc(-c2ccccc2)c1C(=O)Nc1nnc(C(C)C)s1 | 0 | 7 | 3 | -39 | . | .
CCC(=O)Nc1cccc(-c2cc3ccccc3oc2=O)c1 | 2 | 0 | -1 | 43 | . | .
COc1cccc(N2CCN(c3ncnc4c3[nH]c3ccccc34)CC2C)c1 (centres undefined) | -3 | 4 | 3 | . | . | .
Cc1ccc(S(=O)(=O)Nc2ccc3cc([N+](=O)[O-])ccc3c2[N+](=O)[O-])cc1 | . | . | . | 101* | 100* | 91*
COc1cccc(/C=N/NC(=S)NC2CC3CCC2C3)c1OC (centres undefined) | 3 | -8 | 1 | -19 | . | .
CC(=O)c1cn(CCOc2cc(C)ccc2C)c2ccccc12 | 9 | 5 | 5 | 90* | 93* | 83*
CCN(CC)CCNc1c(C)cc(CO)c(Cl)c1C | . | . | . | 38 | . | .
CCCC(C)Sc1nc2c([nH]1)c(=S)n(C)c(=O)n2C (centres undefined) | . | . | . | 82* | 44 | 5
CC(=C\c1ccccc1)/C=C1/SC(=O)N(CCCC(=O)Nc2ccc(C(=O)O)cc2)C1=O | 2 | 2 | 3 | 73* | 10 | 76*
Cc1cccc(OCCN2C(=O)C(=O)c3cccc(C)c32)c1 | -1 | 10 | 2 | 1 | . | .
COC(=O)c1ccc(CSCc2ccc(C#N)cc2)cc1 | 0 | 0 | 3 | . | . | .
CN(c1ccccc1)S(=O)(=O)c1ccc(C(=O)N2CCN(c3ccccc3)CC2)cc1 | . | . | . | -5 | . | .
